Test results: ChEMBL document CHEMBL1124408, “3-aminopyridazine derivatives with atypical antidepressant, serotonergic, and dopaminergic activities” (J Med Chem, 1989)

How the values were obtained:
Mus musculus [1] = experiment: Compound was tested for antidepressant activity against reserpine induced ptosis in mice after intraperitoneal administration.; value ranges from 9-12; assay type: functional; conditions: ip
Procedure, shortened: (§1)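 Female CD1 mice (18-22 g) received the drug in distilled water/gum tragacanth ip at multiple doses (7-20 mice/dose), given together with reserpine (2 mg/kg iv). One hour later, palpebral ptosis (half or more of the lid closed) was scored all-or-none. Screening dose was at most 50% of the seizure threshold dose.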

Mus musculus [2] = experiment: Serotonergic activity by measuring the potentiation of 5-hydroxy tryptophan in mice upon ip administration; value ranges from 1.4-2.1; assay type: functional
Procedure, shortened: (§2)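 Drug was injected ip in distilled water/gum tragacanth to female CD1 mice (18-22 g) at multiple doses (7-20 mice/dose), 30 min before a threshold dose of L-5-HTP (200 mg/kg ip). Mice were held singly in small cages, and tremor was scored all-or-none over the 20 min after L-5-HTP.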

Mus musculus [3] = experiment: Ability to modify turning behavior of mice after intraperitoneal administration; assay type: functional; conditions: ip, read-out: MED
Procedure, shortened: (§3)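 Female CD1 mice (25-30 g) were lesioned by stereotaxic injection of 6-OHDA (10 μg in 1 μL saline with 1 mg/mL ascorbic acid) into the right striatum under pentobarbitone (60 mg/kg ip). Seven days later, drug in distilled water/gum tragacanth was given ip at multiple doses (7-20 mice/dose). Ipsilateral turns were counted for 2 min starting 30 min post-dose.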

[4] = (§4) Acute toxicity in mice after intraperitoneal administration.; conditions: mouse, in vivo, ip, LD50
Mus musculus [5] = experiment: Compound was tested for antidepressant activity against reserpine induced ptosis in mice after intraperitoneal administration.; value ranges from 3.2-6.3; assay type: functional; conditions: ip; procedure, shortened: as §1
Mus musculus [6] = experiment: Serotonergic activity by measuring the potentiation of 5-hydroxy tryptophan in mice upon ip administration; the value ranges from 3-38; assay type: functional; procedure, shortened: as §2
Mus musculus [7] = experiment: Antidepressant activity against reserpine induced ptosis in mice after intraperitoneal administration.; assay type: functional; conditions: ip; procedure, shortened: as §1
Mus musculus [8] = experiment: Serotonergic activity was determined by measuring the potentiation of 5-hydroxytryptophan in mice upon ip administration; assay type: functional; procedure, shortened: as §2
Mus musculus [9] = experiment: Compound was tested for antidepressant activity against reserpine induced ptosis in mice after intraperitoneal administration.; value ranges from 4-7; assay type: functional; conditions: ip; procedure, shortened: as §1
Mus musculus [10] = experiment: Serotonergic activity by measuring the potentiation of 5-hydroxy tryptophan in mice upon ip administration; value ranges from 19-31; assay type: functional; procedure, shortened: as §2
Mus musculus [11] = experiment: as §4; conditions: in vivo, ip
Mus musculus [12] = experiment: Compound was tested for antidepressant activity against reserpine induced ptosis in mice after intraperitoneal administration.; value ranges from 1.9-10.7; assay type: functional; conditions: ip; procedure, shortened: as §1
Mus musculus [13] = experiment: Serotonergic activity by measuring the potentiation of 5-hydroxy tryptophan in mice upon ip administration; value ranges from 1.9-11.7.; assay type: functional; procedure, shortened: as §2
Mus musculus [14] = experiment: Compound was tested for antidepressant activity against reserpine induced ptosis in mice after intraperitoneal administration.; value ranges from 31-38; assay type: functional; conditions: ip; procedure, shortened: as §1
[15] = Compound was tested for acute toxicity in mice after intraperitoneal administration; assay type: organism-based; conditions: mouse, in vivo, ip
Procedure, shortened: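 Female CD1 mice in groups of 5-10 received drug or vehicle (distilled water with gum tragacanth) ip. LD50 was derived graphically.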

Mus musculus [16] = experiment: Compound was tested for antidepressant activity against reserpine induced ptosis in mice after intraperitoneal administration.; value ranges from 11-16; assay type: functional; conditions: ip; procedure, shortened: as §1
Mus musculus [17] = experiment: Ability to modify turning behavior of mice after intraperitoneal administration.; assay type: functional; conditions: ip, read-out: MED; procedure, shortened: as §3
Mus musculus [18] = experiment: Compound was tested for antidepressant activity against reserpine induced ptosis in mice after intraperitoneal administration.; value ranges from 0.13-0.22; assay type: functional; conditions: ip; procedure, shortened: as §1
Mus musculus [19] = experiment: Compound was tested for antidepressant activity against reserpine induced ptosis in mice after intraperitoneal administration.; value ranges from 5-9; assay type: functional; conditions: ip; procedure, shortened: as §1
Mus musculus [20] = experiment: Compound was tested for antidepressant activity against reserpine induced ptosis in mice after intraperitoneal administration.; value ranges from 16-20; assay type: functional; conditions: ip; procedure, shortened: as §1
Mus musculus [21] = experiment: Serotonergic activity by measuring the potentiation of 5-hydroxy tryptophan in mice upon ip administration; value ranges from 17-20; assay type: functional; procedure, shortened: as §2
Mus musculus [22] = experiment: Compound was tested for antidepressant activity against reserpine induced ptosis in mice after intraperitoneal administration; 50% activity at this maximal tested dose; assay type: functional; conditions: ip; procedure, shortened: as §1
Mus musculus [23] = experiment: Compound was tested for antidepressant activity against reserpine induced ptosis in mice after intraperitoneal administration.; value ranges from 11-34; assay type: functional; conditions: ip; procedure, shortened: as §1

Structure (SMILES) | minimal effective dose (Mus musculus [3]) [mg/kg] | LD50 [4] [mg/kg] | ED50 (Mus musculus [7]) [mg/kg] | ED50 (Mus musculus [8]) [mg/kg] | also measured
Cc1cc(-c2ccsc2)nnc1NCCN1CCOCC1 | > 10 | 72 | – | – | ED50 (Mus musculus [1]): 10 mg/kg; ED50 (Mus musculus [2]): 1.7 mg/kg
Cc1cc(C2CCCCC2)nnc1NCCN1CCOCC1 | > 10 | 43 | – | – | ED50 (Mus musculus [5]): 4.5 mg/kg; ED50 (Mus musculus [6]): 16 mg/kg
Cc1cc(-c2ccc(N)cc2)nnc1NCCN1CCOCC1 | > 2 | 15 | > 5 | – | –
c1ccc(-c2cc(-c3ccccc3)c(NCCN3CCOCC3)nn2)cc1 | > 2 | 150 | > 50 | > 25 | –
CCOC(=O)c1cc(-c2ccccc2)nnc1NCCN1CCOCC1 | 0.5 | 180 | > 50 | – | –
Cc1cc(-c2ccccc2)nnc1NCCN1CCOCC1.Cl | – | – | – | – | ED50 (Mus musculus [9]): 5 mg/kg; ED50 (Mus musculus [10]): 24 mg/kg; LD50 (Mus musculus [11]): 63 mg/kg
Cc1cc(-c2ccccc2)nnc1NCCCCN | 0.1 | 300 | > 50 | > 30 | –
c1ccc(-c2cc(Cc3ccc4ccccc4c3)c(NCCN3CCOCC3)nn2)cc1 | 2 | 275 | > 50 | > 100 | –
Cc1cc(-c2ccccc2F)nnc1NCCN1CCOCC1 | 0.5 | 26 | > 10 | > 10 | –
Cc1cc(-c2ccc(F)cc2)nnc1NCCN1CCOCC1 | 2 | 45 | – | – | ED50 (Mus musculus [12]): 4.5 mg/kg; ED50 (Mus musculus [13]): 4.7 mg/kg
Cc1cc(-c2ccccc2)nnc1NC(C)CN (configuration not stated) | 2 | > 200 | – | > 30 | ED50 (Mus musculus [14]): 34 mg/kg
Cc1cc(-c2ccccc2Cl)nnc1NCCN1CCOCC1 | 1 | 7 | > 5 | – | –
Cc1cc(-c2ccccc2)nnc1NCCCN1CCOCC1 | 2 | – | > 30 | > 25 | LD50 [15]: 66 mg/kg
Cc1ccccc1-c1cc(C)c(NCCN2CCOCC2)nn1 | > 1 | 5 | > 1 | > 1 | –
Cc1cc(-c2ccc([N+](=O)[O-])cc2)nnc1NCCN1CCOCC1 | – | 35 | – | – | –
Clc1ccc(Cc2cc(-c3ccccc3)nnc2NCCN2CCOCC2)cc1 | 10 | 180 | > 30 | > 30 | –
Cc1cc(-c2ccc3ccccc3c2)nnc1NCCN1CCOCC1 | > 2 | 23 | > 10 | – | –
Cc1cc(-c2ccccc2)nnc1NCC(C)N1CCOCC1 (configuration not stated) | 2 | 54 | – | > 15 | ED50 (Mus musculus [16]): 13 mg/kg
CN1Cc2c(N)cccc2C(c2ccccc2)C1 (configuration not stated) [NOMIFENSINE] | – | – | – | > 30 | minimal effective dose (Mus musculus [17]): 5 mg/kg; ED50 (Mus musculus [18]): 0.17 mg/kg
COc1cccc(-c2cc(C)c(NCCN3CCOCC3)nn2)c1 | 0.5 | 18 | – | > 5 | ED50 (Mus musculus [19]): 6 mg/kg
Br.Br.Cc1cc(-c2ccccc2O)nnc1NCCN1CCOCC1 | 0.1 | > 200 | – | – | ED50 (Mus musculus [20]): 16 mg/kg; ED50 (Mus musculus [21]): 17 mg/kg
Cc1cccc(-c2cc(C)c(NCCN3CCOCC3)nn2)c1 | > 2 | 23 | – | > 10 | ED50 (Mus musculus [22]): 10 mg/kg
Cc1cc(-c2ccccc2)nnc1NCCN1CCOCC1C (configuration not stated) | > 2 | 110 | – | 30 | ED50 (Mus musculus [23]): 20 mg/kg
CCc1cc(-c2ccccc2)nnc1NCCN1CCOCC1 | 2 | 31 | > 10 | > 10 | –
